Source: ChEMBL document CHEMBL1154950, “Biochemical analysis of cellular target of S-trityl-L-cysteine derivatives using affinity matrix” (Bioorg Med Chem Lett, 2010)
Active and inactive are the calls of the source. No cut-off for these calls is given here.

What was measured:
Format in all cases: cell-based
Conditions in all cases: HCT-116
[1] = target: T1, Kinesin-like protein KIF11 (Homo sapiens) (UniProt P52732); assay: Competitive inhibition of affinity bead (R)-2-Amino-N-{2-[2-(2-amino-ethoxy)-ethoxy]-ethyl}-3-[(4-methoxy-phenyl)-diphenyl-methylsulfanyl]-propionamide binding to KSP in human HCT116 cells at 10 umol/L pretreated for 3 hrs by Western blot analysis
T1 sequence (whole entry): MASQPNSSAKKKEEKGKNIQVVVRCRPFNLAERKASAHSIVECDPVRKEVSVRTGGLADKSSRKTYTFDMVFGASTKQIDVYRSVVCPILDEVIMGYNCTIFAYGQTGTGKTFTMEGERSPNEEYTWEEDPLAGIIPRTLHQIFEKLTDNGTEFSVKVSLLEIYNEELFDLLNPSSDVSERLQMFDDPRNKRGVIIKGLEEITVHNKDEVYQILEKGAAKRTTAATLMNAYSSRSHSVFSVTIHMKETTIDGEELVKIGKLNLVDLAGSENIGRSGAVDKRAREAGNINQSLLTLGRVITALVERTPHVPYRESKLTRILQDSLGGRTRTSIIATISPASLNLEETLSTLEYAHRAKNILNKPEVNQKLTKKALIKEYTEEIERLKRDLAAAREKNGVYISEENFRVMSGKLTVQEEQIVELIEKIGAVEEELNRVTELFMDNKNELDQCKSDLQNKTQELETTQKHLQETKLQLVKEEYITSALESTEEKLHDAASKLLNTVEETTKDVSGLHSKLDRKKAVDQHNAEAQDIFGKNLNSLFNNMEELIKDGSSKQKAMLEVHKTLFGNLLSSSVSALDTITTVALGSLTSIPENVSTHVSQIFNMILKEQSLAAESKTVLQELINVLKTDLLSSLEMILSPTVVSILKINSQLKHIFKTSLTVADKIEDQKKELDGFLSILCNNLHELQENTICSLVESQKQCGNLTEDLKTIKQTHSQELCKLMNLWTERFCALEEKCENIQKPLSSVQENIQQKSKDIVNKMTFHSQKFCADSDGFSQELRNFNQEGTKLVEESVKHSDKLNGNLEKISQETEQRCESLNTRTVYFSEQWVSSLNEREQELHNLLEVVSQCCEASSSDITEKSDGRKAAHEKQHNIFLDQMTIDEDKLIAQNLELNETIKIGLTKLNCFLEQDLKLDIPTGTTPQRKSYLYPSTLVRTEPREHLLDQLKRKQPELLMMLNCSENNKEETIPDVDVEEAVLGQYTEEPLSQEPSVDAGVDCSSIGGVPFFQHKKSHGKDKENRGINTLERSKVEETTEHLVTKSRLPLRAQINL

[2] = target: T1, Kinesin-like protein KIF11 (Homo sapiens); assay: Competitive inhibition of affinity bead (R)-2-Amino-N-{2-[2-(2-amino-ethoxy)-ethoxy]-ethyl}-3-[(4-methoxy-phenyl)-diphenyl-methylsulfanyl]-propionamide binding to KSP in human HCT116 cells at >30 umol/L pretreated for 3 hrs by Western blot analysis
[3] = target: T1, Kinesin-like protein KIF11 (Homo sapiens); assay: Inhibition of affinity bead (R)-2-Amino-N-{2-[2-(2-amino-ethoxy)-ethoxy]-ethyl}-3-[(4-methoxy-phenyl)-diphenyl-methylsulfanyl]-propionamide binding to KSP in human HCT116 cells pretreated for 3 hrs by Western blot analysis
[4] = target: T1, Kinesin-like protein KIF11 (Homo sapiens); assay: Displacement of affinity bead (R)-2-Amino-N-{2-[2-(2-amino-ethoxy)-ethoxy]-ethyl}-3-[(4-methoxy-phenyl)-diphenyl-methylsulfanyl]-propionamide from KSP in human HCT116 cells after 2 hrs by Western blot analysis
In short: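 This is a cell-free competition assay. Drug-immobilized or ethanolamine control beads were washed and resuspended in binding buffer containing DMSO or compound in DMSO. They were rotated for 2 h at 4 °C with 50 mg/mL BSA and 8 mg/mL HCT116 cytoplasmic extract (freeze–thaw lysate). Beads were washed three times, and KSP on the beads and in the supernatant was assessed by anti-KSP Western blot.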

Row | Activity [1] | Activity [2] | Structure (SMILES) | inhibition [3] | Activity [4]
1 | Active | – | CC1(C)CC(=O)C2=C(C1)NC(=S)NC2c1cccc(O)c1 (stereo not drawn) | – | –
2 | inactive | Active | NS(=O)(=O)Nc1ccc(-c2ccc(C(F)(F)F)cn2)cc1 | – | –
3 | Active | – | N[C@@H](CSC(c1ccccc1)(c1ccccc1)c1ccc(C(F)(F)F)cc1)C(=O)O | Active | Dose-dependent effect
4 | – | – | N[C@@H](CSC(c1ccccc1)c1ccccc1)C(=O)O | inactive | inactive
